Experimental data: ChEMBL document CHEMBL4052826, “Design and Synthesis of Novel Reactive Oxygen Species Inducers for the Treatment of Pancreatic Ductal Adenocarcinoma” (J Med Chem, 2018)
Calls of active or inactive are those of the source. No cut-off for these calls is given here.

Experiments:
MIA PaCa-2 [1] = assay: Induction of unfolded protein response in human MIAPaCa2 cells assessed as upregulation of HSPA5 gene expression after 4 hrs by Bru-seq analysis; assay type: functional, cell-based
Method in brief: (§1)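 Nascent RNA sequencing (Bru-seq): 4×10^6 MIA PaCa-2 cells seeded in 10 cm dishes, treated next day for 4 h with drug or DMSO. Bromouridine (2 mM final) added for the last 30 min. Total RNA taken in TRIZOL; labeled RNA immunocaptured, converted to cDNA libraries and deep sequenced. Signal compared with DMSO-treated cells.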

MIA PaCa-2 [2] = assay: Cytotoxicity against gemcitabine-resistant human MIAPaCa2 cells assessed as decrease in cell proliferation after 72 hrs by MTT assay; assay type: functional, cell-based; conditions: MIA PaCa-2, 72 h
Method in brief: (§2)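 MTT assay. Cells (3000–8000/well) attached overnight in RPMI1640 with 10% FBS; the GR line was kept with 200 nM gemcitabine. Serial dilutions (30 nM–10 μM for most lines) were applied for 72 h. MTT was added at a final 300 μg/mL for 3 h at 37°C, formazan was dissolved in DMSO and A570 read. Inhibition = (1 − OD treated/OD control) × 100. IC50 given as mean ± SD, three independent experiments.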

BXPC-3 [3] = assay: Induction of reactive oxygen species generation in human BxPC3 cells assessed as upregulation of NQO1 expression at 5 uM after 4 to 24 hrs by Western blot analysis; assay type: functional, cell-based
Method in brief: (§3)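 Immunoblotting. Cells (4×10^5) in 60 mm dishes were treated, lysed 30 min at 4°C and quantified by BCA. 40 μg protein was run on SDS-PAGE and transferred to PVDF. Primary antibodies (1:1000) incubated overnight at 4°C, then Dylight 800 secondary, with fluorescent scanning. Bands were normalized to GAPDH or actin loading controls. Mean ± SD, three independent experiments, Student's t-test.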

PANC-1 [4] = assay: Induction of unfolded protein response in human PANC1 cells assessed as upregulation of CHOP expression at 5 uM by Western blot analysis; assay type: functional, cell-based; conditions: TDE = time-dependent effect
Method in brief: (§4)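 Cells (4×10^5) seeded in 60 mm dishes, cultured in RPMI1640 with 10% FBS, 5% CO2, 37°C, then compound-treated. Lysed 30 min at 4°C, BCA-quantified, 40 μg protein resolved by SDS-PAGE, transferred to PVDF, probed overnight at 4°C with primary antibodies (1:1000; GAPDH or actin loading control), then Dylight 800 secondary; fluorescence scanned. Bands normalized to loading control; mean ± SD, three independent experiments.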

BXPC-3 [5] = assay: Induction of unfolded protein response in human BxPC3 cells assessed as upregulation of CHOP expression at 5 uM by Western blot analysis; assay type: functional, cell-based; conditions: TDE = time-dependent effect; method in brief: as §3
[6] = Induction of compound aggregation
PANC-1 [7] = assay: Cytotoxicity against human PANC1 cells assessed as decrease in cell proliferation after 72 hrs by MTT assay; assay type: functional, cell-based; conditions: PANC-1, 72 h; method in brief: as §2
MIA PaCa-2 [8] = assay: Cytotoxicity against human MIAPaCa2 cells assessed as decrease in cell proliferation after 72 hrs by MTT assay; assay type: functional, cell-based; conditions: MIA PaCa-2, 72 h; method in brief: as §2
MIA PaCa-2 [9] = assay: Induction of reactive oxygen species generation in human MIAPaCa2 cells assessed as upregulation of HO-1 expression at 5 uM after 4 to 24 hrs by Western blot analysis; assay type: functional, cell-based; method in brief: as §3
MIA PaCa-2 [10] = assay: Induction of apoptosis signaling in human MIAPaCa2 cells at 3 times IC50 after 4 hrs by IPA analysis; assay type: functional, cell-based
MIA PaCa-2 [11] = assay: Induction of unfolded protein response in human MIAPaCa2 cells assessed as upregulation of DDIT3 gene expression after 4 hrs by Bru-seq analysis; assay type: functional, cell-based
MIA PaCa-2 [12] = assay: Cytotoxicity against human MIAPaCa2 cells assessed as decrease in cell proliferation after 72 hrs in presence of NAC by MTT assay; assay type: functional, cell-based
Method in brief: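 MIA PaCa-2 cells were treated for 72 h with compound in the presence of 5 mM NAC. Viability was read by MTT (final 300 μg/mL, 3 h, A570). Mean ± SD of three independent experiments.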

MIA PaCa-2 [13] = assay: Induction of unfolded protein response in human MIAPaCa2 cells assessed as upregulation of CHOP expression at 5 uM by Western blot analysis; assay type: functional, cell-based; conditions: TDE = time-dependent effect; method in brief: as §3
PANC-1 [14] = assay: Induction of reactive oxygen species generation in human PANC1 cells assessed as upregulation of HO-1 expression at 5 uM after 4 to 24 hrs by Western blot analysis; assay type: functional, cell-based; method in brief: as §3
PANC-1 [15] = assay: Induction of unfolded protein response in human PANC1 cells assessed as upregulation of GRP78 expression at 5 uM by Western blot analysis; assay type: functional, cell-based; conditions: TDE = time-dependent effect; method in brief: as §4
MIA PaCa-2 [16] = assay: Inhibition of mtDNA transcription from HSP1 promoter in human MIAPaCa2 cells at 3 times IC50 after 4 hrs by Bru-seq analysis; assay type: functional, cell-based; method in brief: as §1
MIA PaCa-2 [17] = assay: Induction of reactive oxygen species generation in human MIAPaCa2 cells assessed as upregulation of NQO1 expression at 5 uM after 4 to 24 hrs by Western blot analysis; assay type: functional, cell-based; method in brief: as §3
MIA PaCa-2 [18] = assay: Induction of reactive oxygen species generation in human MIAPaCa2 cells assessed as upregulation of NQO1 gene expression after 4 hrs by Bru-seq analysis; assay type: functional, cell-based
MIA PaCa-2 [19] = assay: Downregulation of Sp4 gene expression in human MIAPaCa2 cells at IC50 to 3 times IC50 after 4 hrs by Bru-seq analysis; assay type: functional, cell-based
MIA PaCa-2 [20] = assay: Induction of reactive oxygen species generation in human MIAPaCa2 cells at 1.1 to 10 uM after 24 hrs in presence of NAC by H2DCFDA reactivity assay; assay type: functional, cell-based
Method in brief: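 H2DCFDA assay. Trypsinized MIA PaCa-2 cells in suspension were loaded with 20 μM H2DCFDA for 30 min at 37°C, washed and plated at 20,000/well. After 30 min they were treated with compound at 10, 3.3 or 1.1 μM. Fluorescence was read at 493/523 nm over time. DMSO basal and unstained controls were included. NAC pretreatment, where used, was 5 mM for 30 min. Duplicates, three independent experiments.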

MIA PaCa-2 [21] = assay: Induction of unfolded protein response in human MIAPaCa2 cells assessed as upregulation of GRP78 expression at 5 uM by Western blot analysis; assay type: functional, cell-based; conditions: TDE = time-dependent effect; method in brief: as §4
MIA PaCa-2 [22] = assay: Downregulation of Sp1 gene expression in human MIAPaCa2 cells at IC50 to 3 times IC50 after 4 hrs by Bru-seq analysis; assay type: functional, cell-based
BXPC-3 [23] = assay: Induction of reactive oxygen species generation in human BxPC3 cells assessed as upregulation of HO-1 expression at 5 uM after 4 to 24 hrs by Western blot analysis; assay type: functional, cell-based; method in brief: as §3
[24] = Induction of compound colloidal behavior
BXPC-3 [25] = assay: Cytotoxicity against human BxPC3 cells assessed as decrease in cell proliferation after 72 hrs by MTT assay; assay type: functional, cell-based; conditions: BXPC-3, 72 h; method in brief: as §2
BXPC-3 [26] = assay: Induction of unfolded protein response in human BxPC3 cells assessed as upregulation of GRP78 expression at 5 uM by Western blot analysis; assay type: functional, cell-based; conditions: TDE = time-dependent effect; method in brief: as §3
MIA PaCa-2 [27] = assay: Induction of reactive oxygen species generation in human MIAPaCa2 cells assessed as upregulation of HMOX1 gene expression after 4 hrs by Bru-seq analysis; assay type: functional, cell-based
MIA PaCa-2 [28] = assay: Downregulation of COX-3 expression in human MIAPaCa2 cells at 5 uM after 4 to 24 hrs by Western blot method; assay type: functional, cell-based; method in brief: as §3
[29] = Cytotoxicity against HPDEC assessed as decrease in cell proliferation after 72 hrs by MTT assay; assay type: cell-based; conditions: Homo sapiens; method in brief: as §2
MIA PaCa-2 [30] = assay: Downregulation of Sp3 gene expression in human MIAPaCa2 cells at IC50 to 3 times IC50 after 4 hrs by Bru-seq analysis; assay type: functional, cell-based
MIA PaCa-2 [31] = assay: Inhibition of mtDNA transcription from HSP2 promoter in human MIAPaCa2 cells at 3 times IC50 after 4 hrs by Bru-seq analysis; assay type: functional, cell-based; method in brief: as §1
MIA PaCa-2 [32] = assay: Inhibition of mtDNA transcription from LSP promoter in human MIAPaCa2 cells at 3 times IC50 after 4 hrs by Bru-seq analysis; assay type: functional, cell-based; method in brief: as §1
MIA PaCa-2 [33] = assay: Antitumor activity against human MIAPaCa2 cells xenografted in NOD/SCID mouse at 15 mg/kg administered twice a week for 15 days; assay type: functional, organism-based
Method in brief: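 MIA PaCa-2 subcutaneous xenografts in NOD/SCID mice, randomized at 75 mm3. Test agent was given at 5 mg/kg five times a week. Gemcitabine was given at 15 mg/kg either once weekly for 48 days or twice weekly for 15 days. Groups were n=3–4. Tumor volume was measured by caliper, given as mean ± SEM, and compared by unpaired t test.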

Mus musculus [34] = assay: Toxicity in NOD/SCID mouse xenografted with human MIAPaCa2 cells assessed as body weight loss at 15 mg/kg administered twice a week for 15 days; assay type: organism-based; conditions: in vivo, 360 h
Method in brief: (§5)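 MIA PaCa-2 xenografted NOD/SCID mice randomized at 75 mm3 into vehicle (n=4), once-weekly (n=3) or twice-weekly (n=4) groups; 15 mg/kg given once a week for 48 days or twice a week for 15 days. Body weight followed; mean ± SEM.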

Mus musculus [35] = assay: Toxicity in NOD/SCID mouse xenografted with human MIAPaCa2 cells assessed as body weight loss at 15 mg/kg administered once a week for 48 days; assay type: organism-based; conditions: in vivo, 1152 h; method in brief: as §5
MIA PaCa-2 [36] = assay: Antitumor activity against human MIAPaCa2 cells xenografted in NOD/SCID mouse assessed as tumor volume at 15 mg/kg administered once a week for 48 days (reference value: 1503 +/- 189 mm'3); assay type: functional
Method in brief: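 MIA PaCa-2 cells (2.0 × 10^6 in RPMI1640) were injected subcutaneously into the dorsal flank of 6-week NOD/SCID mice. Mice were randomized at 75 mm3 mean tumor size (vehicle n=4, treated n=3) and dosed at 15 mg/kg once weekly for 48 days. Tumors were measured by caliper twice weekly, with V = d2 × D/2. Values are mean ± SEM, and p values are from an unpaired t test.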

CC(=O)c1cccc(NC2=CC(=O)c3ncncc3C2=O)c1
Activity (MIA PaCa-2 [1]): Dose-dependent effect
IC50 (MIA PaCa-2 [2]): 3.6 µM
Activity (BXPC-3 [3]): inactive
Activity (PANC-1 [4]): Tde
Activity (BXPC-3 [5]): Tde
Activity [6]: Active
IC50 (PANC-1 [7]): 900 nM
IC50 (MIA PaCa-2 [8]): 2300 nM
Activity (MIA PaCa-2 [9]): Active
Activity (MIA PaCa-2 [10]): Active
Activity (MIA PaCa-2 [11]): Dose-dependent effect
Activity (MIA PaCa-2 [12]): inactive
Activity (MIA PaCa-2 [13]): Tde
Activity (PANC-1 [14]): inactive
Activity (PANC-1 [15]): Tde
inhibition (MIA PaCa-2 [16]): inactive
Activity (MIA PaCa-2 [17]): inactive
Activity (MIA PaCa-2 [18]): Dose-dependent effect
Activity (MIA PaCa-2 [19]): inactive
Activity (MIA PaCa-2 [20]): inactive
Activity (MIA PaCa-2 [21]): Tde
Activity (MIA PaCa-2 [22]): inactive
Activity (BXPC-3 [23]): Active
Activity [24]: Active
IC50 (BXPC-3 [25]): 5.2 µM
Activity (BXPC-3 [26]): Tde
Activity (MIA PaCa-2 [27]): Dose-dependent effect
Activity (MIA PaCa-2 [28]): Active
IC50 [29]: 4500 nM
Activity (MIA PaCa-2 [30]): inactive
inhibition (MIA PaCa-2 [31]): Active
inhibition (MIA PaCa-2 [32]): Active

Nc1ccn([C@@H]2O[C@H](CO)[C@@H](O)C2(F)F)c(=O)n1 [GEMCITABINE]
IC50 (MIA PaCa-2 [2]): 3.3 µM
Activity (MIA PaCa-2 [33]): Active
Activity (Mus musculus [34]): Non-Toxic
IC50 (MIA PaCa-2 [8]): 110 nM
Activity (Mus musculus [35]): Non-Toxic
IC50 [29]: 140 nM
Activity (MIA PaCa-2 [36]): 387 mm3
